This is one part of the list. Active and inactive are the calls of the source.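 How the source made its calls: active means fluorescence beyond the plate control mean plus 3 SD, with a fluorescence-to-maximum score over 2 (cut at about 25 in these data); inactive means the rest.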
test: green-channel fluorescence of compounds in CCRF-Adr cells – cell-based, 488/530 nm, flow cytometry, artefact control for ABC transporter inhibitor project, confirmation (AID 1483); conditions: compound autofluorescence 488/530 nm, at 6.6 µM, stronger effect = higher value
Procedure, shortened: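 material = unlabeled drug-resistant CCRF-Adr cells | input = 3 million cells per mL, final in well | probe or stimulus = JC-1 substrate omitted | schedule = 10 min rotation at 25 °C | signal = flow cytometric MFI, 530 ± 20 nm | control set = DMSO-treated cell wells as background reference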

SMILES	fluorescence
CCOC(=O)c1sc(NC(=O)CSc2nnc(-c3ccco3)o2)c(C(=O)OCC)c1C	0.61 (inactive)
CCN1/C(=C/c2ccc3ccc(C)cc3[n+]2CC)Sc2ccccc21	130 (active)
C/C(=N\Nc1ncc(Cl)cc1Cl)c1ccc(S(=O)(=O)NCc2ccco2)cc1	-2.49 (inactive)
Cc1ccc(OCC(O)CN2CCN(CC(O)COc3ccc(C)cc3Cl)CC2)c(Cl)c1 (stereo not drawn)	22.4 (inactive)
Cc1cccc2cc(CN(Cc3cccs3)C(c3nnnn3C3CCCC3)C(C)C)c(=O)[nH]c12 (stereo not drawn)	-4.84 (inactive)
Cc1ccc(-n2c(SCC(=O)Nc3ncc(Cl)cc3Cl)nc3ccccc32)cc1	-0.64 (inactive)
O=C(Cc1c[nH]c2ccccc12)N/N=C/c1cccc(F)c1	4.76 (inactive)
COc1ccc(-n2c(C)cc(C(=O)COC(=O)c3cc(OC)c(OC)cc3NC(=O)c3cccs3)c2C)cc1	2.26 (inactive)
COc1ccc(C)cc1NC(=O)C(Sc1ccccc1)c1ccccc1 (stereo not drawn)	-2.64 (inactive)
Cc1c(CCOC(=O)CC23CC4CC(CC(C)(C4)C2)C3)sc[n+]1Cc1ccc([N+](=O)[O-])cc1	-2.94 (inactive)
COc1cccc(NC(=O)c2ccc(Cn3cc([N+](=O)[O-])cn3)o2)c1	5.61 (inactive)
CCOCC(=O)Nc1sc2c(c1C(=O)OCC)CCCC2	0.31 (inactive)
C=CCn1c(SCCOc2ccc(OC)cc2)nnc1C(NC(=O)c1ccc(OC)cc1)C(C)C (stereo not drawn)	180 (active)

— PubChem BioAssay AID1483 (NMMLSC, 2009)
